Assay results: ChEMBL document CHEMBL4513216, “Probing the Open Global Health Chemical Diversity Library for Multistage-Active Starting Points for Next-Generation Antimalarials” (ACS Infect Dis, 2020)

Experiment: Toxicity liver stage against HepG2, at 10uM
Assay type: cell-based
Design: test concentration 10 uM, cell line HepG2-A16-CD81EGFP
Conditions: human, HepG2-A16-CD81EGFP cells; read-out: INHIBITION
Outline: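 Uninfected HepG2-A16-CD81EGFP cells, 3 × 10^3 per well, 1536-well, plated on prespotted compound at 10 μM final, parasite-free screening media added to match infected plates; puromycin 10 μM positive, DMSO 0.5% negative; run in parallel with 48 h PbLuc assay at 37 °C, 5% CO2; viability by CellTiter-Glo luminescence, normalized to controls.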

Compound	cytotoxicity at 10 µM [%]
O=C(O)c1ccc(CCNC(=O)C2(c3ccccc3)CC2)cc1	8.29
Cn1c(Nc2cn[nH]c2)c(C#N)c(=O)n(C)c1=O	14.9
CN(CCOc1cccc(CNC(=O)C2CC2)c1)C1CCOCC1	-7.12
CCc1nc(CN2CCCC(N(C)Cc3cnn(C)c3)C2)no1 (stereo unspecified)	-14.5
CCc1nccn1C1CCCN(C(=O)c2cnc3ccccc3n2)C1 (stereo unspecified)	-4.61
Cc1cn(-c2ccccc2)nc1NS(=O)(=O)c1cc(C(=O)O)cs1	-18.9
Cc1cccc(N2CCN(CCCNC(=O)c3nccn3C)CC2)c1	-0.679
O=c1c(-c2ccnc(NC3CCCCC3)n2)cnc2sc(Cl)cn12	-6.22
CC(C)Nc1ncc(-c2csc(NC(=O)C[C@H]3COCCN3)n2)cn1	-8.69
C[C@@H]1CN(CCOc2ccc(F)cc2)CC[C@@]1(O)C1CCOCC1	-7.19
Cc1nc2ccccn2c1CN1C[C@@H](CN(C)CCO)[C@@H](CO)C1	-11.4
CCCN1CCCn2nc(CNS(=O)(=O)c3cnn(CC)c3)cc2C1	-7.23
Cc1ccc2nc(CN3CCCCC3CCn3cccn3)cn2c1 (stereo unspecified)	7.31
CC(=O)NCCC1CCCCN1S(=O)(=O)c1ccc2ccccc2c1 (stereo unspecified)	-125
O=C(CCc1cc(Cl)no1)N1CCCCC1CCn1ccnc1 (stereo unspecified)	-1.83
CC(C1CCN(Cc2cnn(C)c2C2CC2)CC1)N1CCN(C)CC1 (stereo unspecified)	-11.9
COCc1ncc(CN2CC[C@@](C)(O)[C@@H](Cc3ccccc3)C2)cn1	12.1
O=C1CCN(Cc2cnc3c(-c4ccccc4)cnn3c2)CCN1	11
CCc1nc2c(N3CCCC(c4nccn4CCOC)C3)ncnc2o1 (stereo unspecified)	-11.2

Compound	cytotoxicity at 10 µM [%]
Cc1cccc(C(C(=O)NCC2(O)CCCCC2)N(C)C)c1 (stereo unspecified)	-8.82
O=C1CC[C@H]2CN(c3ncc(F)cn3)CC[C@H]2N1CCc1c[nH]cn1	3.96
CC(C)CCC(=O)N1CCC(c2nnc(CN(C)CCO)n2C)CC1	0.832
Cc1nc2nc(C)c3c(=O)n(-c4ccn[nH]4)ccc3n2n1	0.87
COc1cccc2c1OCC(C(=O)NC1CCN(S(C)(=O)=O)CC1)C2 (stereo unspecified)	-10.7
CCN(CC)C(=O)c1c(Br)cnn1CC	2.63
Cc1cn2c(n1)CCC(NC(=O)CCCn1cncn1)C2 (stereo unspecified)	-9.12
CN(Cc1nnc(C2CC2)n1C)C1CCN(Cc2ccncc2)C1 (stereo unspecified)	-10.3
CCC(NC(=O)c1ccoc1)c1ccccc1OCC(=O)N1CCCC1 (stereo unspecified)	-4.31
COc1cccc(COCC(=O)N2CCN(S(C)(=O)=O)CC2)c1	-10.7
Cc1cc(NC(=O)NCC(C(C)C)N2CCOCC2)n(C)n1 (stereo unspecified)	-17.2
O=C(CCCc1nnc(-c2ccccc2)o1)N1CCC1	-3.41
Cn1cnnc1C1CCN(C(=O)CCCOc2ccccc2)CC1	-7.62
O=C1CCc2cc(-c3csc(CCN4CCOC4=O)n3)c(F)cc2N1	35.2
CC(C)Oc1ccc(C(=O)NCc2ccc3c(c2)CCCN3C)cn1	-6.63
CC(C)c1nc(CN(C)C2CCN(CCn3cc(C#N)cn3)C2)no1 (stereo unspecified)	-6.29
CC(C)COCC(NC(=O)c1ccncc1)c1ccco1 (stereo unspecified)	-9.53
CC(NC(=O)CCOc1ccc(F)cc1)c1nnc2n1CCCCC2 (stereo unspecified)	-8.71
Cc1nn(C)c(C)c1C1CCCN1C(=O)CCc1cscn1 (stereo unspecified)	-3.66

Compound	cytotoxicity at 10 µM [%]
Cn1ccnc1CN1CCCN(C(=O)c2ccc(Cl)o2)CC1	-7.03
O=C1OCCC1N1CCN(C(=O)Cc2c[nH]c3ccccc23)CC1 (stereo unspecified)	-7.03
CC(C)n1c(=O)c2ccccc2n(CCCN(C)C)c1=O	-13.2
CCC(CN1CCCCC1)NC(=O)C1(c2cccc(F)c2)CC1 (stereo unspecified)	0.689
Cc1nc(CN2C(=O)CCC23CCN(Cc2cccn2C)CC3)cs1	0.676
O=C(NCc1ccncc1)c1nc2c(o1)CN(C(=O)c1cccnc1)C2	1.21
CN1CCC2(CCCN(C(=O)c3cncn3C)C2)CC1	-0.757
O=C(CC1CC1)N1CC[C@H]2[C@@H]1CCC(=O)N2Cc1ccncc1	-5.15
CN(C)CCN1CCOCC2(CCCN(C(=O)Cc3ccccc3)C2)C1 (stereo unspecified)	2.14
COc1c(C)cc(CNCc2ccnc(N3CCOCC3)c2)cc1C	11.9
CS(=O)(=O)N1CC[C@]2(C[C@@H](Oc3ccccn3)CO2)C1	-144
Cc1ccc(-c2ccc(CC3NCCN(C)C3=O)cc2)cc1 (stereo unspecified)	-25
CC(C)N(C)Cc1nnc2n1CCN(S(=O)(=O)C1CC1)CC2	-1.13
CC(C)CN1CCC2(CCN(Cc3nccs3)CC2)C1=O	-5.77
Cc1cncc(C(=O)N2CC[C@@H]3[C@H]2CCC(=O)N3CCN(C)C)c1	-4.84
CC(C)Cn1cc2nc(N)[nH]cc-2c1=O	5.26
COc1ccc(-c2ncccc2C(=O)N2C[C@@H]3CC[C@H]2C3)cn1	6.42
Cc1nnsc1CN1C[C@@H]2CC[C@H]1CN(Cc1ccc(F)cc1)C2	-7.44
